Measurements as given in ChEMBL document CHEMBL1649306, “Arylimidamide DB766, a potential chemotherapeutic candidate for Chagas' disease treatment” (Antimicrob Agents Chemother, 2010).
Calls of active or inactive are those of the source. The rule behind the calls is not given here.

Legend:
Mus musculus [1] = test: Toxicity in female Swiss-Webster mouse assessed as mortality at cumulative dose of 200 mg/kg, ip measured after 48 hrs; assay type: organism-based; design: dose 200 mg/kg, route intraperitoneal; conditions: in vivo
Summary of the method: (§1)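 Uninfected 8–10-week-old female and male Swiss Webster and C3H/He (H-2k) mice injected i.p. on day 1 every 2 h with escalating doses: 5, 15, 30, 50 and 100 mg/kg (cumulative 20, 50, 100, 200 mg/kg). Toxic and subtoxic signs inspected on days 2–3 per OECD guidelines; tolerated dose set at 48 h.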

Trypanosoma cruzi [2] = test: Antitrypanosomal activity against Trypanosoma cruzi Y bloodstream forms infected in Swiss-Webster mouse assessed as reduction in parasite-induced weight loss in mouse at 50 mg/kg/day, ip administered 5 days postinfection for 10 consecutive days measured on day 120; assay type: functional, organism-based
Summary of the method: (§2)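 Body weight of infected, treated mice followed from 0 to 120 dpi.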

Trypanosoma cruzi [3] = test: Antitrypanosomal activity against Trypanosoma cruzi Y bloodstream forms infected in Swiss-Webster mouse assessed as survival of mouse at 50 mg/kg/day, ip p administered 5 days postinfection for 10 consecutive days measured on day 120; assay type: functional, organism-based
Summary of the method: (§3)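 Male Swiss mice infected i.p. with 10^4 Y strain bloodstream forms. Given 0.2 ml i.p. at 5 and 8 dpi, or daily for 10 days from 5 dpi; reference drug given by gavage. Parasitemia measured by the Pizzi-Brener method, cumulative mortality checked daily to 120 dpi, n ≥ 6 per group.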

Trypanosoma cruzi [4] = test: Antitrypanosomal activity against Trypanosoma cruzi Columbian bloodstream forms infected in C3H mouse assessed as decrease in parasite load in 25 mg/kg/day, po administered 5 days postinfection for 10 consecutive days measured after 120 days; assay type: functional, organism-based
Trypanosoma cruzi [5] = test: Antitrypanosomal activity against Trypanosoma cruzi Y bloodstream forms infected in Swiss-Webster mouse assessed as reduction in parasite-induced weight loss at 100 mg/kg/day, ip administered 5 days postinfection for 10 consecutive days measured after 120 days; assay type: functional, organism-based; summary of the method: as §2
Trypanosoma cruzi [6] = test: Antitrypanosomal activity against Trypanosoma cruzi Y bloodstream forms infected in Swiss-Webster mouse assessed as decrease in parasite load at 25 mg/kg/day, ip administered 5 days postinfection for 10 consecutive days measured after 8 days; assay type: functional; design: scale not given: the % may be the effect or the level left; conditions: route intraperitoneal; summary of the method: as §3
Trypanosoma cruzi [7] = test: Antitrypanosomal activity against Trypanosoma cruzi Columbian bloodstream forms infected in C3H mouse assessed as decrease in parasite load at 50 mg/kg/day, po administered 5 days postinfection for 10 consecutive days measured after 41 days; assay type: functional, organism-based
Summary of the method: (§4)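 C3H/He mice infected i.p. with 10^3 or 5 × 10^3 Colombian strain bloodstream forms. Treated daily for 10 days with 0.1 ml i.p. or by gavage, reference drug given by gavage. Parasitemia measured by the Pizzi-Brener method; n ≥ 6 parasitemic mice per group.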

Trypanosoma cruzi [8] = test: Antitrypanosomal activity against Trypanosoma cruzi Columbian bloodstream forms infected in C3H mouse assessed as reduction in parasite-induced weight loss at 25 mg/kg/day, ip administered 5 days postinfection for 10 consecutive days measured after 120 days; assay type: functional, organism-based; summary of the method: as §2
Trypanosoma cruzi [9] = test: Antitrypanosomal activity against Trypanosoma cruzi Y bloodstream forms infected in Swiss-Webster mouse assessed as decrease in parasite load at 50 mg/kg/day, ip administered 8 days postinfection measured on day 2; assay type: functional; design: scale not given: the % may be the effect or the level left; conditions: route intraperitoneal
Summary of the method: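 Two-day regimen in male Swiss mice infected i.p. with 10^4 Y-strain bloodstream forms: i.p. doses (0.2 ml) at 5 and 8 dpi. Circulating parasites quantified at the 8 dpi peak by Pizzi-Brener method; reduction versus infected untreated mice; n ≥ 6 per group.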

Trypanosoma cruzi [10] = test: Antitrypanosomal activity against Trypanosoma cruzi Columbian bloodstream forms infected in C3H mouse assessed as decrease in parasite load at 100 mg/kg/day, ip administered 5 days postinfection for 10 consecutive days measured after 31 days; assay type: functional; design: scale not given: the % may be the effect or the level left; conditions: route intraperitoneal; summary of the method: as §4
Trypanosoma cruzi [11] = test: Antitrypanosomal activity against Trypanosoma cruzi Columbian bloodstream forms infected in C3H mouse assessed as decrease in parasite load at 100 mg/kg/day, ip administered 5 days postinfection for 10 consecutive days measured after 41days post infection; assay type: functional, organism-based; summary of the method: as §4
Mus musculus [12] = test: Toxicity in […](H-2k) mouse assessed as effect on creatine kinase level at 100 mg/kg/day, ip; assay type: organism-based; design: route intraperitoneal; conditions: in vivo
[13] = Cytotoxicity against Swiss-Webster mouse cardiomyocytes after 72 hrs by MTT assay; assay type: cell-based, Cardiomyocyte; conditions: read-out: LC50
Summary of the method: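 Primary embryonic cardiomyocytes from Swiss mice, uninfected, incubated 24 h or 72 h at 37°C, 5% CO2, with 0 to 96 μM in DMEM. MTT read at 490 nm; LC50 taken as concentration reducing viability by 50%; at least three experiments in duplicate.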

Trypanosoma cruzi [14] = test: Antitrypanosomal activity against Trypanosoma cruzi Y bloodstream forms after 2 hrs by light microscopy; assay type: functional, organism-based
Summary of the method: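 Bloodstream trypomastigotes from infected Swiss mice at peak parasitemia, 5.0 × 10^6 cells/ml in RPMI 1640 with 5% FBS. Exposed at 37°C to serial dilutions from 0 to 32 μM. Motile live parasites counted by light microscopy in a Neubauer chamber, then IC50 calculated.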

Mus musculus [15] = test: Toxicity in […](H-2k) mouse assessed as effect on GPT level at 100 mg/kg/day, po; assay type: organism-based; design: route oral; conditions: in vivo
Mus musculus [16] = test: Toxicity in male Swiss-Webster mouse assessed as weight loss at cumulative dose of 200 mg/kg, ip measured after 48 hrs; assay type: organism-based; design: dose 200 mg/kg, route intraperitoneal; conditions: in vivo
Summary of the method: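 Acute toxicity in 8–10-week-old Swiss Webster mice. i.p. injections every 2 h of 5, 15, 30, 50 and 100 mg/kg (cumulative 200 mg/kg) on day 1. Toxic and subtoxic signs inspected on days 2 and 3 per OECD guidelines; outcome read 48 h after injection.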

Mus musculus [17] = test: Cytotoxicity against Swiss-Webster mouse assessed as effect on creatine kinase at 100 mg/kg/day measured after 14 days postinfection; assay type: organism-based; conditions: in vivo, 336 h
Trypanosoma cruzi [18] = test: Antitrypanosomal activity against Trypanosoma cruzi Columbian bloodstream forms infected in C3H mouse assessed as decrease in parasite-induced cardiac inflammation at 100 mg/kg/day, ip administered 5 days postinfection for 10 consecutive days measured after 43 days; assay type: functional, Heart; design: scale not given: the % may be the effect or the level left; conditions: route intraperitoneal
Summary of the method: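 Male C3H/He mice infected i.p. with 5 × 10^3 Colombian strain bloodstream forms, given 100 mg/kg/day i.p. daily for 10 days. At 43 dpi, H&E-stained 3 μm heart sections scored for amastigote nests and infiltrates (>10 mononuclear cells) over at least 100 fields. Three sections each from at least three mice.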

Trypanosoma cruzi [19] = test: Antitrypanosomal activity against Trypanosoma cruzi Y bloodstream forms infected in Swiss-Webster mouse assessed as decrease in cardiac parasite load at 100 mg/kg/day, ip administered 5 days postinfection for 10 alternate days measured after 14 days postinfection; assay type: functional, Heart; design: scale not given: the % may be the effect or the level left; conditions: route intraperitoneal
Mus musculus [20] = test: Toxicity in male Swiss-Webster mouse assessed as mortality at cumulative dose of 200 mg/kg, ip measured after 48 hrs; assay type: organism-based; design: dose 200 mg/kg, route intraperitoneal; conditions: in vivo; summary of the method: as §1
Trypanosoma cruzi [21] = test: Antitrypanosomal activity against Trypanosoma cruzi Y bloodstream forms infected in Swiss-Webster mouse assessed as reduction in parasite-induced weight loss in mouse at 25 mg/kg/day, ip administered 5 days postinfection for 10 consecutive days measured on day 120; assay type: functional, organism-based; summary of the method: as §2
Trypanosoma cruzi [22] = test: Antitrypanosomal activity against Trypanosoma cruzi Columbian bloodstream forms infected in C3H mouse assessed as decrease in parasite load at 50 mg/kg/day, ip administered 21 days postinfection measured on day 45; assay type: functional, organism-based
Summary of the method: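 C3H/He mice infected i.p. with 10^2 Colombian strain bloodstream forms. Treatment started at parasitemia onset (21 dpi) with daily doses for 10 treatments, 0.1 ml i.p. Parasitemia measured by the Pizzi-Brener method; n ≥ 6 parasitemic mice per group.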

## CC(C)Oc1cc(NC(=N)c2ccccn2)ccc1-c1ccc(-c2ccc(NC(=N)c3ccccn3)cc2OC(C)C)o1
Mus musculus [1]
  Activity: Non-toxic
Trypanosoma cruzi [2]
  Activity: inactive
Trypanosoma cruzi [3]
  Activity: Active
Trypanosoma cruzi [4]
  Activity: inactive
Trypanosoma cruzi [5]
  Activity: Active
Trypanosoma cruzi [6]
  Activity: 88%
Trypanosoma cruzi [7]
  Activity: Active
Trypanosoma cruzi [8]
  Activity: inactive
Trypanosoma cruzi [9]
  Activity: 88%
Trypanosoma cruzi [10]
  Activity: 100%
Trypanosoma cruzi [11]
  Activity: Active
Mus musculus [12]
  Activity: Non-toxic
[13]
  CC50 at 72 h: 16.4 µM
Trypanosoma cruzi [14]
  IC50: 1.14 µM
Mus musculus [15]
  Activity: Non-toxic
Mus musculus [16]
  Activity: 10%
Mus musculus [17]
  Activity: Non-toxic
Trypanosoma cruzi [18]
  Activity: 75%
Trypanosoma cruzi [19]
  Activity: 94%
Mus musculus [20]
  Activity: Non-toxic
Trypanosoma cruzi [21]
  Activity: inactive
Trypanosoma cruzi [22]
  Activity: inactive
